In data set [1] the test system is α-caff VHH. The arrangement: species or system llama. The following applies: binding to anti-caffeine VHH. The method in brief: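 Anti-caffeine VHH was dialysed overnight against PBS pH 7.4. Test compound at 50 µM in the syringe was titrated into 10 µM VHH in the cell at 25°C, as 27 injections of 10 µL.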
For data set [2], the target named is anti-caffeine VHH produced through grafting CDR regions (Caffgraft). Put plainly: AUC.
Data set [3] has the same target. Put plainly: ITC. For orientation: In ITC the heat of successive injections is recorded.
Data set [4] has the same target. The data set can be described thus: AUC. The source holds these as a separate data set.
Data set [5] has as its system VHH:VHH dimer. Put plainly: Analytical ultracentrifugation, sedimentation equilibrium. The class given is binding. The note with it: with vs without stoichiometric caffeine. The method in brief:
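Sedimentation equilibrium on tag-free, E. coli-expressed anti-caffeine VHH (WT, and F47R with caffeine) at 3, 10 and 30 µM, alone or with stoichiometric caffeine (1.5, 5, 15 µM), at 20°C. Cells were spun 24 h at 27,000, 32,000 and 44,000 rpm and scanned at 294, 260 and 236 nm. All speeds and concentrations were analysed globally: a single-exponential fit gave weight-averaged MW, then a monomer-dimer fit gave assembly constants.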

The nature of data set [6]: Guanidinium hydrochloride chemical unfolding by circular dichroism. The class given is physicochemical. The following applies: 25°C. On the technique in general: Circular dichroism is the unequal absorption of left and right circularly polarised light.
Data set [7] in a line: Isothermal titration calorimetry. The method in brief: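 Single arginine interface variants were made by site-directed mutagenesis and expressed in E. coli, and the tag was removed. For low-affinity binding (Turnbull method), 1 mM caffeine was titrated into 100 µM VHH variant, with stoichiometry fixed at n = 0.5 in the fit. Protein concentration came from ε280 30,035 M−1 cm−1 (F47R, V104R) or 28,545 M−1 cm−1 (Y106R).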

Consider `Cn1c(=O)c2c(ncn2CC(=O)O)n(C)c1=O` [theophylline-7-acetic acid], for which the “ΔΔG° penalty (loss in affinity) relative to caffeine” value in data set [1] is about 1.5 kcal/mol.

B1: anti-caffeine VHH produced through grafting CDR regions (Caffgraft) (VHH)
VHH: QVQLVESGGGLVQAGGSLRLSCTASGRTGTIYSMAWFRQAPGKEREFLATVGWSSGITYYMDSVKGRFTISRDKGKNTVYLQMDSLKPEDTAVYYCTATRAYSVGYDYWGQGTQVTVSS
Take B1: the Kd in data set [2] is 23.5 µM; in data set [3] it was 13.1 µM; in data set [4], 0.848 µM. Further, the stoichiometry N in data set [2] was 2. Besides, the “fold higher observed dimerization affinity on caffeine binding” value in data set [5] was about 28 fold. For the same molecule, the “loss of stability (ΔGu) relative to anti-RNase A VHH” value in data set [6] is “approximately 1.5 kcal/mol”. The m-value in data set [6] (guanidinium hydrochloride) is 2.62 ± 0.06 kcal mol^−1M^−1. This molecule showed a ΔGu in data set [6] (guanidinium hydrochloride, PBS pH 7.4, 10 μM VHH) of 7.6 ± 0.2 kcal/mol.

B2: α-caff VHH-F47R: anti-caffeine VHH dimer interface variant with arginine at F47 (Kabat numbering) (antibody, V domains shown)
VH: QVQLVESGGGLVQAGGSLRLSCTASGRTGTIYSMAWFRQAPGKERERLATVGWSSGITYYMDSVKGRFTISRDKGKNTVYLQMDSLKPEDTAVYYCTATRAYSVGYDYWGQGTQVTVSS
Turning to B2, the “ΔΔG° (weaker caffeine binding affinity than anti-caffeine VHH)” value in data set [7] is on record as over 5 kcal/mol.

The Kd is the free concentration of one partner at which half of the binding sites on the other are occupied at equilibrium, for simple one-to-one binding. A higher Kd goes with weaker binding. Broadly, the stoichiometry N is a count of units in the complex or per binding partner.

Source of the values: publication PMC10228392 (mAbs, 2023).
